These results are taken from ChEMBL document CHEMBL1152796, “Azole antimicrobial pharmacophore-based tetrazoles: synthesis and biological evaluation as potential antimicrobial and anticonvulsant agents” (Bioorg Med Chem, 2009).

The test system of assay [1] is Mus musculus. Kind of assay: Anticonvulsant activity in Wister albino mouse assessed as protection against maximal electroshock-induced seizures at 100 mg/kg, ip administered 30 mins before metrazole challenge measured after 30 mins. As to conditions: route intraperitoneal. The assay is classed as functional. A general note: Protection in the maximal electroshock model is a classic sign of anticonvulsant action.

For assay [2], the system named is Mus musculus. The assay is described as follows: Anticonvulsant activity in Wister albino mouse assessed as protection against subcutaneous metrazole-induced seizures at 100 mg/kg, ip administered 30 mins before metrazole challenge measured after 30 mins. The assay is classed as functional. Conditions: route intraperitoneal. The essentials: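 Wistar albino mice, either sex, 25–30 g, 3 months old, in groups of six. Compounds in DMSO were given ip at 30, 100 or 300 mg/kg; vehicle-only controls. After 30 min, metrazole 100 mg/kg in DMSO was injected sc at the posterior midline. Protection meant absence of any clonic spasm lasting ≥5 s; scored as protected/tested.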

In assay [3] the test system is Staphylococcus aureus. Kind of assay: Antibacterial activity against Staphylococcus aureus ATCC 6538 at 1 mg/mL after 24 hrs by agar diffusion method. The assay is classed as functional. As to conditions: ATCC 6538, 24 h, read-out: Diameter of inhibition zone. A digest of the protocol: (§1)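 Agar disc diffusion: 5 mm sterile paper discs soaked in 1 mg/mL test solution in DMSO were placed on agar seeded with the organism, in triplicate, with a DMSO-only control. Bacterial plates were incubated at 37 °C for 24 h and fungal plates for 7 days. Read-out was the average inhibition-zone diameter in mm. Fungi were clinical isolates.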

For assay [4], the system named is Bacillus subtilis. The assay is described as follows: Antibacterial activity against Bacillus subtilis NRRL B-14819 at 1 mg/mL after 24 hrs by agar diffusion method. The assay is classed as functional. As to conditions: read-out: Diameter of inhibition zone. The essentials: as §1
On the technique in general: In agar diffusion tests the substance spreads into inoculated agar from a disc or well.

Assay [5] has as its system Staphylococcus aureus. Kind of assay: Antibacterial activity against Staphylococcus aureus ATCC 6538 after 24 to 48 hrs by twofold serial dilution method. The assay is classed as functional. The essentials:
(§2)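 Broth microdilution in Müller–Hinton broth. DMSO stocks at 800 were diluted twofold from 400 down to 6.25. Wells received 10^6 CFU/mL bacterial suspension and were incubated at 36 °C for 24–48 h, with controls. MIC was read per well. Duplicate assays; run only for compounds giving inhibition zones ≥14 mm.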

In another assay the test system is Candida albicans. The assay is described as follows: Antifungal activity against Candida albicans isolate at 1 mg/mL after 7 days by twofold serial dilution method. The assay is classed as functional. Conditions: 168 h, read-out: Diameter of inhibition zone.
The next assay deals with Pichia kudriavzevii. The assay is described as follows: Antifungal activity against Candida krusei isolate after 72 hrs by twofold serial dilution method. The assay is classed as functional, organism-based.
Another assay relates to Aspergillus fumigatus. Kind of assay: Antifungal activity against Aspergillus fumigatus isolate at 1 mg/mL after 7 days by agar diffusion method. The assay is classed as functional. Conditions: 168 h, read-out: Diameter of inhibition zone. A digest of the protocol:
as §1

The test system of a further assay is Aspergillus niger. The assay is described as follows: Antifungal activity against Aspergillus niger isolate after 72 hrs by twofold serial dilution method. The assay is classed as functional, organism-based.
Assay [6] deals with Escherichia coli. The assay is described as follows: Antibacterial activity against Escherichia coli ATCC 25922 after 24 to 48 hrs by twofold serial dilution method. The assay is classed as functional. The essentials: as §2
In assay [7] the test system is Escherichia coli. Kind of assay: Antibacterial activity against Escherichia coli ATCC 25922 at 1 mg/mL after 24 hrs by agar diffusion method. As to conditions: ATCC 25922, 24 h, read-out: Diameter of inhibition zone. The assay is classed as functional. The essentials: as §1
Assay [8] relates to Klebsiella pneumoniae. Kind of assay: Antibacterial activity against Klebsiella pneumoniae isolate at 1 mg/mL after 24 hrs by agar diffusion method. The assay is classed as functional. Conditions: read-out: Diameter of inhibition zone. A digest of the protocol: as §1
In assay [9] the test system is Micrococcus luteus. Kind of assay: Antibacterial activity against Micrococcus luteus ATCC 21881 at 1 mg/mL after 24 hrs by agar diffusion method. The assay is classed as functional. Conditions: ATCC 21881, 24 h, read-out: Diameter of inhibition zone. A digest of the protocol: as §1
The subject of assay [10] is Micrococcus luteus. The assay is described as follows: Antibacterial activity against Micrococcus luteus ATCC 21881 after 24 to 48 hrs by twofold serial dilution method. The assay is classed as functional. The essentials:
as §2

Assay [11] relates to Klebsiella pneumoniae. The assay is described as follows: Antibacterial activity against Klebsiella pneumoniae isolate after 24 to 48 hrs by twofold serial dilution method. The assay is classed as functional. A digest of the protocol: as §2
For another assay, the system named is Trichophyton rubrum. The assay is described as follows: Antifungal activity against Trichophyton rubrum isolate after 72 hrs by twofold serial dilution method. The assay is classed as functional, organism-based.
The subject of assay [12] is Pseudomonas aeruginosa. Kind of assay: Antibacterial activity against Pseudomonas aeruginosa ATCC 27853 after 24 to 48 hrs by twofold serial dilution method. The assay is classed as functional. A digest of the protocol: as §2
The next assay relates to Candida tropicalis. Kind of assay: Antifungal activity against Candida tropicalis isolate after 72 hrs by twofold serial dilution method. The assay is classed as functional, organism-based.
For assay [13], the system named is Bacillus subtilis. Kind of assay: Antibacterial activity against Bacillus subtilis NRRL B-14819 after 24 to 48 hrs by twofold serial dilution method. The assay is classed as functional. A digest of the protocol:
as §2

For assay [14], the system named is Pseudomonas aeruginosa. Kind of assay: Antibacterial activity against Pseudomonas aeruginosa ATCC 27853 at 1 mg/mL after 24 hrs by agar diffusion method. Conditions: ATCC 27853, 24 h, read-out: Diameter of inhibition zone. The assay is classed as functional. The essentials:
as §1

Molecules are shown by their SMILES. In brackets after ≈: the same amount, converted by molar mass. Activity calls are given as the source filed them. The rule behind the calls is not given here.

`OC(Cn1nnc(-c2ccccc2)n1)c1ccc(Cl)cc1` (configuration not stated): the Activity in the assay on Mus musculus [1] and in the assay on Mus musculus [2] was 0% each time.

For orientation: zone of inhibition means the extent of the growth-free halo in a diffusion test. A word on the MIC: it is the lowest concentration that inhibits growth of the organism. A low value points to greater potency. Turning to `Cc1cc(C)n(C(=O)COC(Cn2nnc(-c3ccccc3)n2)c2ccc(Cl)cc2)n1` (configuration not stated), the Activity in the assay with Mus musculus [1] and in the assay with Mus musculus [2] was 0% in each case. For the same compound, the zone of inhibition at 1000 µg/mL in the assay with Staphylococcus aureus [3], in the assay on Bacillus subtilis [4], in the assay with Candida albicans, with Aspergillus fumigatus, with Escherichia coli [7] and in the assay with Klebsiella pneumoniae [8] was at least 14 mm in each case. Moreover, the zone of inhibition at 1000 µg/mL in the assay with Micrococcus luteus [9] and with Pseudomonas aeruginosa [14] was at least 14 mm each time. Further, the MIC turned out to be 12.5 µg/mL (≈ 28.6 µM) in the assay on Staphylococcus aureus [5]; 50 µg/mL (≈ 114 µM) in the assay with Escherichia coli [6]; 50 µg/mL (≈ 114 µM) against Micrococcus luteus [10]; 100 µg/mL (≈ 229 µM) in the assay on Klebsiella pneumoniae [11]; 100 µg/mL (≈ 229 µM) with Pseudomonas aeruginosa [12]; 25 µg/mL (≈ 57.2 µM) in the assay on Bacillus subtilis [13]. The outcome in the assay with Pichia kudriavzevii, with Aspergillus niger, in the assay with Trichophyton rubrum and with Candida tropicalis was inactive.

For `O=C(COC(Cn1nnnc1Cc1ccccc1)c1ccc(Cl)cc1)N/N=C/c1ccc(Cl)cc1` (configuration not stated), the Activity with Mus musculus [1] and in the assay with Mus musculus [2] was 50% in each case. Moreover, the zone of inhibition at 1000 µg/mL in the assay on Staphylococcus aureus [3], in the assay on Bacillus subtilis [4], with Candida albicans, with Aspergillus fumigatus, in the assay on Escherichia coli [7] and with Klebsiella pneumoniae [8] was at least 14 mm in each case. The zone of inhibition at 1000 µg/mL with Micrococcus luteus [9] and in the assay with Pseudomonas aeruginosa [14] was at least 14 mm each time. The MIC against Staphylococcus aureus [5] is 100 µg/mL (≈ 196 µM); in the assay on Escherichia coli [6], 100 µg/mL (≈ 196 µM); against Micrococcus luteus [10], 100 µg/mL (≈ 196 µM); against Klebsiella pneumoniae [11] it was at least 200 µg/mL; with Pseudomonas aeruginosa [12], at least 200 µg/mL; with Bacillus subtilis [13], 100 µg/mL (≈ 196 µM). Besides, the result in the assay with Pichia kudriavzevii, in the assay with Aspergillus niger, in the assay on Trichophyton rubrum and in the assay with Candida tropicalis was inactive.

Regarding `Sc1nnc(COC(Cn2nnc(-c3ccccc3)n2)c2ccc(Cl)cc2)n1-c1ccc(Cl)cc1` (configuration not stated), the zone of inhibition at 1000 µg/mL with Staphylococcus aureus [3], in the assay with Bacillus subtilis [4], with Candida albicans, in the assay with Aspergillus fumigatus, with Escherichia coli [7] and in the assay with Klebsiella pneumoniae [8] was at least 14 mm in each case. For the same compound, the zone of inhibition at 1000 µg/mL in the assay with Micrococcus luteus [9] and in the assay on Pseudomonas aeruginosa [14] was at least 14 mm in each case. The MIC was 25 µg/mL (≈ 47.7 µM) in the assay with Staphylococcus aureus [5]; 100 µg/mL (≈ 191 µM) in the assay on Escherichia coli [6]; 100 µg/mL (≈ 191 µM) against Micrococcus luteus [10]; 100 µg/mL (≈ 191 µM) against Klebsiella pneumoniae [11]; at least 200 µg/mL against Pseudomonas aeruginosa [12]; 50 µg/mL (≈ 95.3 µM) with Bacillus subtilis [13]. For the same compound, the outcome with Pichia kudriavzevii, in the assay with Aspergillus niger, with Trichophyton rubrum and in the assay with Candida tropicalis was inactive.

For the compound `O=C(COC(Cn1nnnc1Cc1ccccc1)c1ccc(Cl)cc1)NNC(=S)Nc1ccc(Cl)cc1` (configuration not stated), the zone of inhibition at 1000 µg/mL with Staphylococcus aureus [3], in the assay on Bacillus subtilis [4], in the assay with Candida albicans, in the assay on Aspergillus fumigatus, in the assay with Escherichia coli [7] and in the assay on Klebsiella pneumoniae [8] was at least 14 mm each time. In addition, the zone of inhibition at 1000 µg/mL with Micrococcus luteus [9] and with Pseudomonas aeruginosa [14] was at least 14 mm in each case. In addition, the MIC in the assay with Staphylococcus aureus [5] is 100 µg/mL (≈ 180 µM); with Escherichia coli [6] it was at least 200 µg/mL; with Micrococcus luteus [10] it was at least 200 µg/mL; against Klebsiella pneumoniae [11] it was at least 200 µg/mL; with Pseudomonas aeruginosa [12], at least 200 µg/mL; against Bacillus subtilis [13], at least 200 µg/mL. In addition, the result in the assay on Pichia kudriavzevii, in the assay with Aspergillus niger, in the assay on Trichophyton rubrum and in the assay on Candida tropicalis was inactive.

As to `CCOC(=O)COC(Cn1nnc(-c2ccccc2)n1)c1ccc(Cl)cc1` (configuration not stated), the zone of inhibition at 1000 µg/mL with Staphylococcus aureus [3], in the assay with Bacillus subtilis [4], in the assay with Candida albicans, in the assay on Aspergillus fumigatus, with Escherichia coli [7] and in the assay with Klebsiella pneumoniae [8] was at least 14 mm each time. The zone of inhibition at 1000 µg/mL with Micrococcus luteus [9] and in the assay on Pseudomonas aeruginosa [14] was at least 14 mm each time. For the same compound, the MIC with Staphylococcus aureus [5] is 100 µg/mL (≈ 259 µM); with Escherichia coli [6] it was at least 200 µg/mL; in the assay on Micrococcus luteus [10], at least 200 µg/mL; against Klebsiella pneumoniae [11], at least 200 µg/mL; in the assay on Pseudomonas aeruginosa [12], at least 200 µg/mL; against Bacillus subtilis [13] it was at least 200 µg/mL. Also, the outcome in the assay on Pichia kudriavzevii, in the assay with Aspergillus niger, with Trichophyton rubrum and with Candida tropicalis was inactive.

As for `O=C(O)COC(Cn1nnc(-c2ccccc2)n1)c1ccc(Cl)cc1` (configuration not stated), the zone of inhibition at 1000 µg/mL in the assay on Staphylococcus aureus [3], with Bacillus subtilis [4], in the assay on Candida albicans, with Aspergillus fumigatus, in the assay on Escherichia coli [7] and with Klebsiella pneumoniae [8] was at least 14 mm each time. Also, the zone of inhibition at 1000 µg/mL with Micrococcus luteus [9] and in the assay with Pseudomonas aeruginosa [14] was at least 14 mm in each case. Further, the MIC with Staphylococcus aureus [5] was 100 µg/mL (≈ 279 µM); against Escherichia coli [6], at least 200 µg/mL; against Micrococcus luteus [10], at least 200 µg/mL; against Klebsiella pneumoniae [11], at least 200 µg/mL; in the assay on Pseudomonas aeruginosa [12] it was at least 200 µg/mL; with Bacillus subtilis [13], 100 µg/mL (≈ 279 µM). The outcome with Pichia kudriavzevii, with Aspergillus niger, in the assay on Trichophyton rubrum and with Candida tropicalis was inactive.

Consider `O=C(COC(Cn1nnnc1Cc1ccccc1)c1ccc(Cl)cc1)NNC(=S)Nc1ccccc1` (configuration not stated), for which the zone of inhibition at 1000 µg/mL in the assay on Staphylococcus aureus [3], with Bacillus subtilis [4], in the assay with Candida albicans, with Aspergillus fumigatus, with Escherichia coli [7] and in the assay with Klebsiella pneumoniae [8] was at least 14 mm each time. Also, the zone of inhibition at 1000 µg/mL in the assay on Micrococcus luteus [9] and in the assay on Pseudomonas aeruginosa [14] was at least 14 mm each time. The MIC was 100 µg/mL (≈ 192 µM) against Staphylococcus aureus [5]; 100 µg/mL (≈ 192 µM) against Escherichia coli [6]; 100 µg/mL (≈ 192 µM) in the assay with Micrococcus luteus [10]; at least 200 µg/mL in the assay with Klebsiella pneumoniae [11]; at least 200 µg/mL against Pseudomonas aeruginosa [12]; at least 200 µg/mL in the assay on Bacillus subtilis [13]. Besides, the outcome in the assay with Pichia kudriavzevii, in the assay with Aspergillus niger, in the assay on Trichophyton rubrum and in the assay with Candida tropicalis was inactive.
